Published values pooled from the literature.
Lines come from different studies, so protocols differ.
Target: Serine/threonine-protein kinase pim-2 (PIM2, Homo sapiens, UniProt Q9P1W9)

SMILES | assay | conditions | endpoint | value
CC(C)(C)c1cc(C=C(C#N)C#N)cc(Br)c1O | enzyme activity, inhibitor | 0.5 µM | remaining activity | 115%
N#CC1(c2ccccn2)CCN(Cc2cc(C(=O)O)c(=O)n3ccccc23)CC1 | cell-free assay, competition with immobilised ligand | 1 µM | remaining binding | 100%
COc1ncccc1-c1cnn2ccc(N3CCN(C(=O)OC(C)C)CC3)nc12 | binding, competition with immobilised ligand | 1 µM | remaining binding | 100%
O=c1[nH]c2ccccc2n1C1CCN(Cc2ccc(-c3[nH]c4cc5ncnc5cc4nc3-c3ccccc3)cc2)CC1 | cell-free assay | 0.5 µM | remaining signal | 111%
C#Cc1n[nH]c2c(-c3cn([C@@H](C)c4ccccc4)c(=O)[nH]c3=O)cc(F)cc12 | enzyme activity, inhibitor | 0.1 µM | inhibition | 3.2%
Cn1cc(-c2cccc(N3CCc4c(sc5c4CC(C)(C)C5)C3=O)c2CO)cc(Nc2ccncn2)c1=O | enzyme activity, inhibitor | 1 µM | inhibition | 1%
Cn1cncc1[C@](O)(COc1ccc(C#N)cc1-c1ccc(OC(F)(F)F)cc1)c1ccc(C#N)cc1 | cell-free assay, competition with immobilised ligand | 1 µM | remaining binding | 84%
Cn1cc(-c2cc(F)cc(N3CCn4c(cc5c4CCCC5)C3=O)c2CO)cc(Nc2ccc(N3CCN(C4COC4)CC3)cn2)c1=O | enzyme activity, inhibitor | 0.1 µM | inhibition | -1%
C#Cc1n[nH]c2c(-c3cn(C(C)c4ccccn4)c(=O)[nH]c3=O)cc(F)cc12 (stereo not drawn) | enzyme activity, inhibitor | 1 µM | inhibition | -1.5%
Nc1ncc(-c2nc(N3CCOCC3)nc(N3CCOCC3)n2)c(C(F)F)n1 | binding, competition with immobilised ligand | 10 µM | remaining binding | 92%
Cc1nn(C)cc1-c1nc2c(N3CCN(Cc4ccc(Cl)cc4)CC3)c(Cl)cnc2[nH]1 | binding, competition with immobilised ligand | 1 µM | remaining binding | 100%
COc1cc(Nc2ncc(F)c(Nc3ccc4c(n3)NC(=O)C(C)(C)O4)n2)cc(OC)c1OC | binding, competition with immobilised ligand | 10 µM | inhibition | 0%
